Reference: ChEMBL document CHEMBL2321819, “Design of potent poxvirus inhibitors of the heterodimeric processivity factor required for viral replication” (J Med Chem, 2013)
Calls of active or inactive are those of the source. The calls are words filed in the database; no cut-off is given here.

Experiments:
[1] = test system: Vaccinia virus; test: Antiviral activity against Vaccinia virus WR infected in African green monkey BSC1 cells after overnight incubation by crystal violet staining-based plaque reduction assay; type: functional, organism-based; details: Orthopoxvirus vaccinia, BSC-1
[2] = Selectivity index, ratio of CC50 for African green monkey BSC1 cells to IC50 for Vaccinia virus WR; type: functional, BSC-1
[3] = test system: BSC-1; test: (§1) Cytotoxicity against African green monkey BSC1 cells after 20 hrs by lactate dehydrogenase assay; type: cell-based; details: chlorocebus aethiops, bsc-1, 20 h
How it was run: (§2)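 Cytotoxicity in BSC-1 cells was measured by LDH release, with Neutral Red also used. Assays were run in triplicate and repeated at least twice. CC50 was obtained from a variable-slope four-parameter nonlinear regression fit. Values ≥100 μM were called not active.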

[4] = test system: BSC-1; test: Inhibition of 5 MOI of Vaccinia virus WR DNA polymerase processivity factor A20NT100-D4 complex coexpressing recombinant L1 protein infected in African green monkey BSC1 cells assessed as reduction in EGFP expression at 100 uM after 8 hrs by fluorescence microscopic analysis; type: cell-based
[5] = test system: BSC-1; test: Inhibition of 1 MOI of Vaccinia virus WR DNA polymerase processivity factor A20NT100-D4 complex infected in African green monkey BSC1 cells assessed as decrease in BrdU incorporation at 1 uM after 4 to 8 hrs by DAPI staining-based confocal microscopic analysis; type: cell-based
[6] = test system: Vaccinia virus; test: Antiviral activity against 5 MOI of Vaccinia virus WR infected in African green monkey BSC1 cells assessed as decrease in virus-induced cytopathicity at 1 uM after 8 hrs relative to cidofovir; type: functional, organism-based; details: Orthopoxvirus vaccinia, BSC-1
[7] = test system: Vaccinia virus; test: Antiviral activity against 5 MOI of Vaccinia virus WR infected in African green monkey BSC1 cells assessed as decrease in virus-induced cytopathicity at 1 uM after 8 hrs relative to vehicle-treated control; type: functional, organism-based; details: Orthopoxvirus vaccinia, BSC-1
[8] = test system: BSC-1; test: Inhibition of 1 MOI of Vaccinia virus WR DNA polymerase processivity factor A20NT100-D4 complex infected in African green monkey BSC1 cells assessed as decrease in A4 protein level after 12 hrs by Western blotting analysis; type: cell-based
[9] = test system: BSC-1; test: Inhibition of 1 MOI of Vaccinia virus WR DNA polymerase processivity factor A20NT100-D4 complex infected in African green monkey BSC1 cells assessed as decrease in E3 protein level at 1 uM after 8 hrs by Western blotting analysis; type: cell-based
[10] = test system: BSC-1; test: Inhibition of 5 MOI of Vaccinia virus WR DNA polymerase processivity factor A20NT100-D4 complex coexpressing recombinant L1 protein infected in African green monkey BSC1 cells assessed as reduction in EGFP expression at 1 uM after 8 hrs by fluorescence microscopic analysis; type: cell-based
[11] = as §1; type: cell-based, BSC-1; details: chlorocebus aethiops, BSC-1 cells; how it was run: as §2

SMILES | IC50 [1] [µM] | other results
Cc1ccc2c(Sc3ccc(Cl)cc3)c(C(=O)O)[nH]c2c1 | 82 | –
COC(=O)c1c(Sc2ccc(Cl)cc2)c2cc(C)ccc2n1C | ≥ 100 | –
Cc1ccc(Sc2c(C(=O)O)[nH]c3cc(C)ccc23)cc1 | ≥ 100 | –
Cc1ccc2c(Sc3ccc(Cl)c(Cl)c3)c(C(=O)O)[nH]c2c1 | 34 | –
Cc1ccc2c(Sc3cc(Cl)cc(Cl)c3)c(C(=O)O)[nH]c2c1 | 7 | Ratio CC50/IC50 [2]: 11; CC50 [3]: 75 µM
Cc1cccc2c(Sc3ccc(Cl)c(Cl)c3)c(C(=O)O)[nH]c12 | 35 | –
Cc1ccc2c(c1)c(Sc1ccc(Cl)cc1)c(C(=O)O)n2C | ≥ 100 | –
O=C(O)c1[nH]c2cc(Br)ccc2c1Sc1ccc(Cl)cc1 | 51 | –
Cc1ccc2c(Sc3ccccc3)c(C(=O)O)[nH]c2c1 | ≥ 100 | –
Nc1ccn(C[C@@H](CO)OCP(=O)(O)O)c(=O)n1 | – | inhibition [4]: Active
Cc1cccc2[nH]c(C(=O)OCc3ccccc3)c(Sc3ccc(Cl)cc3)c12 | ≥ 100 | –
Cc1ccc2c(Sc3cc(Cl)c(Cl)cc3Cl)c(C(=O)O)[nH]c2c1 | 25 | –
CCc1ccc2c(Sc3ccc(Cl)cc3)c(C(=O)O)[nH]c2c1 | 36 | –
Cc1cccc2[nH]c(C(=O)O)c(Sc3ccc([N+](=O)[O-])cc3)c12 | ≥ 100 | –
Cc1cccc2[nH]c(C(=O)O)c(Sc3ccc(Cl)cc3)c12 | 86 | –
Cc1ccc2c(Sc3ccc(Br)cc3)c(C(=O)O)[nH]c2c1 | ≥ 100 | –
CCn1c(C(=O)OC)c(Sc2ccc(Cl)cc2)c2cc(C)ccc21 | 39 | –
Cc1cccc2c(Sc3cc(Cl)c(Cl)cc3Cl)c(C(=O)O)[nH]c12 | 21 | –
COC(=O)c1[nH]c2cc(C)ccc2c1Sc1ccccc1 | 10 | –
Cc1ccc2c(Sc3cccc(F)c3)c(C(=O)O)[nH]c2c1 | 69 | –

SMILES | IC50 [1] [µM] | other results
COC(=O)c1ccc(Sc2c(C(=O)O)[nH]c3cccc(C)c23)cc1 | ≥ 100 | –
COc1ccc(Sc2c(C(=O)O)[nH]c3cccc(C)c23)cc1 | ≥ 100 | –
Cc1ccc2c(Sc3cccc(Cl)c3)c(C(=O)O)[nH]c2c1 | 51 | –
O=C(O)c1[nH]c2cc(Cl)ccc2c1Sc1ccc(Cl)cc1 | 47 | –
CCc1ccc2c(Sc3cc(Cl)cc(Cl)c3)c(C(=O)O)[nH]c2c1 | 9 | –
Cc1cccc2[nH]c(C(=O)Oc3ccccc3)c(Sc3ccc(Cl)cc3)c12 | ≥ 100 | –
COC(=O)c1[nH]c2cccc(C)c2c1Sc1ccc(Cl)cc1 | 21 | –
Cc1ccc2[nH]c(C(=O)OC(C)C)c(Sc3ccc(Cl)cc3)c2c1 | ≥ 100 | –
O=C(O)c1[nH]c2cc(F)ccc2c1Sc1ccc(Cl)cc1 | 40 | –
CCn1c(C(=O)O)c(Sc2ccc(Cl)cc2)c2cc(C)ccc21 | 86 | –
Cc1ccc2[nH]c(C(=O)OCc3ccccc3)c(Sc3ccc(Cl)cc3)c2c1 | ≥ 100 | –
CCc1ccc2c(Sc3ccc(Cl)c(Cl)c3)c(C(=O)O)[nH]c2c1 | 42 | –
Cc1ccc2c(Sc3ccc(C(=O)O)cc3)c(C(=O)O)[nH]c2c1 | ≥ 100 | –
Cc1ccc2c(Sc3ccc(Cl)cc3Cl)c(C(=O)O)[nH]c2c1 | 37 | –
O=C(O)c1[nH]c2ccccc2c1Sc1ccc(Cl)cc1 | ≥ 100 | –
Cc1ccc2[nH]c(C(=O)O)c(Sc3ccc(Cl)cc3)c2c1 | 46 | –
Cc1cccc2[nH]c(C(=O)OC(C)C)c(Sc3ccc(Cl)cc3)c12 | ≥ 100 | –
O=C(O)c1[nH]c2ccccc2c1Sc1cc(Cl)cc(Cl)c1 | 43 | –
Cc1ccc2c(Sc3cc(Cl)cc(Cl)c3)c(CC(N)=O)[nH]c2c1 | 0.046 | Ratio CC50/IC50 [2]: 570; CC50 [3]: 26 µM
Cc1ccc2c(Sc3cc(Cl)cc(Cl)c3)c(CCC(N)=O)[nH]c2c1 | 0.042 | Ratio CC50/IC50 [2]: 374; CC50 [3]: 16 µM; inhibition [5]: Active; Activity [6]: Active; Activity [7]: Active; inhibition [8]: Dose-dependent effect; inhibition [9]: Active; inhibition [10]: Active

SMILES | IC50 [1] [µM] | other results
Cc1ccc2c(Sc3ccc(C(F)(F)F)cc3)c(C(=O)O)[nH]c2c1 | 33 | –
Cc1ccc2c(Sc3cc(Cl)cc(Cl)c3)c(CCCC(N)=O)[nH]c2c1 | 0.208 | CC50 at 20 h [11]: ≥ 100 µM
Cc1ccc2c(Sc3cc(Cl)cc(Cl)c3)c(CCC(=O)O)[nH]c2c1 | 0.244 | Ratio CC50/IC50 [2]: 152; CC50 [3]: 36 µM
Cc1ccc2[nH]c(C(=O)Oc3ccccc3)c(Sc3ccc(Cl)cc3)c2c1 | ≥ 100 | –
COC(=O)c1[nH]c2cc(C)ccc2c1Sc1cc(Cl)cc(Cl)c1 | ≥ 100 | –
COC(=O)c1[nH]c2c(C)cccc2c1Sc1ccc(Cl)cc1 | 23 | –
CCOC(=O)c1[nH]c2cccc(C)c2c1Sc1ccc(Cl)cc1 | ≥ 100 | –
CCOC(=O)c1[nH]c2ccc(C)cc2c1Sc1ccc(Cl)cc1 | ≥ 100 | –
Cc1cccc2[nH]c(C(=O)O)c(Sc3cc(Cl)c(Cl)cc3Cl)c12 | 18 | –
COc1ccc(Sc2c(C(=O)O)[nH]c3cc(C)ccc23)cc1 | ≥ 100 | –
Cc1ccc(C)c2c(Sc3ccc(Cl)cc3)c(C(=O)O)[nH]c12 | 50 | –
CNC(=O)c1[nH]c2cc(C)ccc2c1Sc1cc(Cl)cc(Cl)c1 | ≥ 100 | –
COc1cccc2[nH]c(C(=O)O)c(Sc3ccc(Cl)cc3)c12 | ≥ 100 | –
Cc1ccc2c(Sc3ccc(C(F)(F)F)cc3[N+](=O)[O-])c(C(=O)O)[nH]c2c1 | ≥ 100 | –
Cc1ccc(Sc2c(C(=O)O)[nH]c3cccc(C)c23)cc1 | ≥ 100 | –
COC(=O)c1[nH]c2ccc(C)cc2c1Sc1ccc(Cl)cc1 | ≥ 100 | –
COC(=O)c1[nH]c2cc(C)ccc2c1Sc1ccc(Cl)cc1 | 19 | –
Cc1cccc2c(Sc3ccc(Cl)cc3)c(C(=O)O)[nH]c12 | 74 | –
CCCCCCNC(=O)CCc1[nH]c2cc(C)ccc2c1Sc1cc(Cl)cc(Cl)c1 | ≥ 100 | CC50 [3]: 27 µM
